According to ChEMBL document CHEMBL1158168, “Condensed bridgehead nitrogen heterocyclic system: synthesis and pharmacological activities of 1,2,4-triazolo-[3,4-b]-1,3,4-thiadiazole derivatives of ibuprofen and biphenyl-4-yloxy acetic acid” (Eur J Med Chem, 2008):
In brackets after ≈: the same amount, converted by molar mass. Activity calls are given as the source filed them. No cut-off for these calls is given here.

Columns and labels:
[1] = tested on: Rattus norvegicus; test: Hepatotoxicity in po dosed Wistar albino rat assessed as alkaline phosphatase activity after 7 days; format: toxicity, organism-based; settings: in vivo, 168 h
[2] = tested on: Staphylococcus aureus; test: Antibacterial activity against Staphylococcus aureus ATCC 19433 by cup plate method; format: functional
Procedure, shortened: (§1)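 Cup-plate diffusion on nutrient agar, with compounds dissolved in DMF. Compounds were tested at 200, 100, 50 and 25; those inhibiting at 25 were also tested at 12.5 and 6.25. MIC is the lowest concentration preventing visible growth on the plate.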

[3] = tested on: Rattus norvegicus; test: Hepatotoxicity in po dosed Wistar albino rat assessed as total protein content after 7 days; format: toxicity, organism-based; settings: in vivo, 168 h
[4] = tested on: Rattus norvegicus; test: Hepatotoxicity in po dosed Wistar albino rat assessed as hepatocyte necrosis after 7 days; format: toxicity, organism-based; settings: hepatocytes, 168 h
[5] = tested on: Escherichia coli; test: Antibacterial activity against sEscherichia coli ATCC 25922 by cup plate method; format: functional; procedure, shortened: as §1
[6] = tested on: Rattus norvegicus; test: Hepatotoxicity in po dosed Wistar albino rat assessed as total albumin content after 7 days; format: toxicity, organism-based; settings: in vivo, 168 h
[7] = tested on: Rattus norvegicus; test: Hepatotoxicity in po dosed Wistar albino rat assessed as serum glutamate pyruvate transaminase activity after 7 days; format: toxicity, organism-based; settings: in vivo, 168 h
[8] = tested on: Rattus norvegicus; test: Antiinflammatory activity in Wistar albino rat assessed as inhibition of carrageenan-induced paw edema administered at equimolar oral dose relative to 10 mg/kg fluribiprofen measured 4 hrs after carrageenan challenge; format: functional
Procedure, shortened: (§2)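 Wistar rats of either sex (180-200 g), six per group, dosed orally in a 0.5% CMC vehicle. One hour later, 0.1 mL of […] in 0.9% NaCl was injected sub-plantar into the right hind paw. Paw volume was read by plethysmometer before and 4 h after carrageenan, and percent inhibition was calculated.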

[9] = tested on: Candida albicans; test: Antimicrobial activity against Candida albicans ATCC 2091 by cup plate method; format: functional
Procedure, shortened: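 Candida albicans grown on Sabouraud dextrose medium and tested by cup-plate diffusion, with compounds dissolved in DMF. Compounds were tested at 200, 100, 50 and 25; those inhibiting at 25 were also tested at 12.5 and 6.25. MIC is the lowest concentration preventing visible growth.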

[10] = tested on: Rattus norvegicus; test: Hepatotoxicity in po dosed Wistar albino rat assessed as serum glutamate oxaloacetate transaminase activity after 7 days; format: toxicity, organism-based; settings: in vivo, 168 h
[11] = tested on: Rattus norvegicus; test: Gastrointestinal toxicity in rat assessed as gastric mucosal damage severity index administered at equimolar oral dose relative to 30 mg/kg fluribiprofen; format: organism-based, Gastric mucosa; set-up: dose 30 mg/kg, route oral; settings: in vivo
Procedure, shortened: (§3)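 Rats, six per group, were fasted 24 h with water allowed, then dosed orally in a 0.5% CMC vehicle. They were fed normally for 17 h and then sacrificed. Stomachs were opened along the greater curvature and mucosal lesions scored under a magnifier (0.5 redness to 3.0 for more than 5 ulcers). Severity index is the mean group score minus the control mean.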

[12] = tested on: Rattus norvegicus; test: Antiinflammatory activity in Wistar albino rat assessed as inhibition of carrageenan-induced paw edema administered at equimolar oral dose relative to 70 mg/kg ibuprofen measured 4 hrs after carrageenan challenge; format: functional; procedure, shortened: as §2
[13] = tested on: Rattus norvegicus; test: Inhibition of lipid peroxidation in rat assessed as malondialdehyde level per 100 mg of tissue administered at equimolar oral dose relative to 210 mg/kg ibuprofen; format: functional
Procedure, shortened: (§4)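 Gastric mucosa was scraped from the stomachs after ulcer scoring. 100 mg was homogenized in ice-cold 1.15% KCl and reacted with SDS, acetate buffer (pH 3.5) and 0.8% TBA at 95 °C for 60 min. The product was extracted into n-butanol/pyridine (15:1) and absorbance read at 532 nm. MDA was calculated using ε 1.56 × 10⁵ M⁻¹cm⁻¹ and expressed per 100 mg tissue.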

[14] = tested on: Rattus norvegicus; test: Gastrointestinal toxicity in rat assessed as gastric mucosal damage severity index administered at equimolar oral dose relative to 210 mg/kg ibuprofen; format: organism-based, Gastric mucosa; set-up: dose 210 mg/kg, route oral; settings: in vivo; procedure, shortened: as §3
[15] = tested on: Rattus norvegicus; test: Gastrointestinal toxicity in rat assessed as gastric mucosal damage severity index at 210 mg/kg, po; format: organism-based, Gastric mucosa; set-up: dose 210 mg/kg, route oral; settings: in vivo; procedure, shortened: as §3
[16] = tested on: Rattus norvegicus; test: Inhibition of lipid peroxidation in rat assessed as malondialdehyde level per 100 mg of tissue at 210 mg/kg, po; format: functional; procedure, shortened: as §4
[17] = tested on: Mus musculus; test: Analgesic activity in Swiss albino mouse assessed as effect on reaction time for tail withdrawal administered at 70 mg/kg, po after 4 hrs by tail immersion method; format: functional
Procedure, shortened: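 Swiss albino mice of either sex (25-30 g), six per group. Compounds were given orally as a suspension in 0.5% w/v CMC in water. Tail-withdrawal reaction time was measured before dosing and 4 h after, by immersing the lower 5 cm of the tail in water held at 55 ± 0.5 °C.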

[18] = tested on: Mus musculus; test: Analgesic activity in Swiss albino mouse assessed as effect on reaction time for tail withdrawal administered at 10 mg/kg, po after 4 hrs by tail immersion method; format: functional
Procedure, shortened: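 Swiss albino mice of either sex, 25-30 g, groups of six; oral dosing as suspension in 0.5% w/v CMC in water. Tail immersion: lower 5 cm of tail dipped in water held at 55 ± 0.5 °C. Reaction time taken before and 4 h after dosing.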

[19] = tested on: Rattus norvegicus; test: Gastrointestinal toxicity in rat assessed as gastric mucosal damage severity index at 30 mg/kg, po; format: organism-based, Gastric mucosa; set-up: dose 30 mg/kg, route oral; settings: in vivo
Procedure, shortened: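 Rats, groups of six, food but not water withheld 24 h; oral dosing in 0.5% CMC. Normal diet for 17 h, then sacrificed. Stomach opened along the greater curvature and inspected under a magnifying glass. Scored 0.5 redness to 3.0 (>5 ulcers); severity index is the group mean score minus the control mean.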

[20] = tested on: Rattus norvegicus; test: Inhibition of lipid peroxidation in rat assessed as malondialdehyde level per 100 mg of tissue at 30 mg/kg, po; format: functional
Procedure, shortened: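 Gastric mucosa scraped from stomachs after ulcerogenicity testing; 100 mg homogenized in 1.15% ice-cold KCl. TBA method with SDS and acetate buffer pH 3.5, heated at 95 °C for 60 min. Extracted into n-butanol/pyridine 15:1, absorbance read at 532 nm. Expressed as nmol MDA/100 mg tissue using ε 1.56 × 10⁵ cm⁻¹ M⁻¹.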

[21] = tested on: Rattus norvegicus; test: Antiinflammatory activity in Wistar albino rat assessed as inhibition of carrageenan-induced paw edema at 10 mg/kg, po measured 4 hrs after carrageenan challenge; format: functional
Procedure, shortened: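 Wistar albino rats of either sex, 180-200 g, groups of six; oral dosing, vehicle 0.5% CMC. 0.1 mL of 0.1% carrageenan in sterile 0.9% NaCl injected subplantar into the right hind paw 1 h after dosing. Paw volume measured by plethysmometer before and 4 h after carrageenan; percent inhibition calculated.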

Row | Structure (SMILES) | MIC [5] [µg/mL] | inhibition in vivo [8] [%] | MIC [9] [µg/mL] | MIC [2] [µg/mL] | inhibition in vivo [12] [%] | also measured
1 | Fc1ccc(Nc2nn3c(COc4ccc(-c5ccccc5)cc4)nnc3s2)cc1 | 25 (≈ 59.9 µM) | 78.2 |  |  |  | Activity [1]: 17.07 U/ml; Activity [2]: inactive; Activity [3]: 0.9 g/dL; Activity [4]: Non-toxic; Activity [6]: 0.71 g/dL; Activity [7]: 26.5 U/ml; Activity [9]: inactive; Activity [10]: 137 U/ml; UI [11]: 0.666
2 | Cc1ccc(Nc2nn3c(COc4ccc(-c5ccccc5)cc4)nnc3s2)c(C)c1 | 50 (≈ 117 µM) | 39.4 | 100 (≈ 234 µM) |  |  | Activity [2]: inactive
3 | CC(C)Cc1ccc(C(C)c2nnc3sc(Nc4ccc(F)cc4)nn23)cc1 (stereo unspecified) | 200 (≈ 506 µM) |  | 200 (≈ 506 µM) | 200 (≈ 506 µM) | 28 | 
4 | CC(C)Cc1ccc(C(C)c2nnc3sc(-c4ccc(N)cc4)nn23)cc1 (stereo unspecified) | 12.5 (≈ 33.1 µM) |  | 200 (≈ 530 µM) | 200 (≈ 530 µM) | 78.8 | Activity [13]: 5.65 nmol; UI [14]: 0.75
5 | CC(C)Cc1ccc(C(C)c2nnc3sc(Nc4ccccc4)nn23)cc1 (stereo unspecified) | 25 (≈ 66.2 µM) |  |  | 100 (≈ 265 µM) | 68.2 | Activity [13]: 5.12 nmol; Activity [9]: inactive; UI [14]: 0.667
6 | CCCCNc1nn2c(C(C)c3ccc(CC(C)C)cc3)nnc2s1 (stereo unspecified) | 100 (≈ 280 µM) |  | 50 (≈ 140 µM) | 200 (≈ 559 µM) | 80.3 | Activity [13]: 5.78 nmol; UI [14]: 1
7 | CC(=O)N1CCN(c2ccc(OCC3COC(Cn4ccnc4)(c4ccc(Cl)cc4Cl)O3)cc2)CC1 (stereo unspecified) [KETOCONAZOLE] |  |  | 6.25 (≈ 11.8 µM) |  |  | 
8 | CC(C)Cc1ccc(C(C)c2nnc3sc(Cc4ccccc4Nc4c(Cl)cccc4Cl)nn23)cc1 (stereo unspecified) | 200 (≈ 373 µM) |  | 200 (≈ 373 µM) | 50 (≈ 93.2 µM) | 18.2 | 
9 | CCCCNc1nn2c(COc3ccc(-c4ccccc4)cc3)nnc2s1 | 100 (≈ 264 µM) | 65.9 | 25 (≈ 65.9 µM) |  |  | Activity [2]: inactive
10 | CC1COc2c(N3CCN(C)CC3)c(F)cc3c(=O)c(C(=O)O)cn1c23 (stereo unspecified) [OFLOXACIN] | 6.25 (≈ 17.3 µM) |  |  | 6.25 (≈ 17.3 µM) |  | 
11 | CC(C)Cc1ccc(C(C)c2nnc3sc(-c4ccc(Cl)cc4Cl)nn23)cc1 (stereo unspecified) | 200 (≈ 464 µM) |  | 200 (≈ 464 µM) | 200 (≈ 464 µM) | 80.3 | Activity [1]: 15.18 U/ml; Activity [3]: 1.89 g/dL; Activity [4]: Non-toxic; Activity [13]: 5.04 nmol; Activity [6]: 1.8 g/dL; Activity [7]: 28.17 U/ml; UI [14]: 0.333; Activity [10]: 147.5 U/ml
12 | c1ccc(Nc2nn3c(COc4ccc(-c5ccccc5)cc4)nnc3s2)cc1 | 25 (≈ 62.6 µM) |  | 200 (≈ 501 µM) |  |  | Activity [2]: inactive
13 | c1ccc(-c2ccc(OCc3nnc4sc(-c5ccccc5)nn34)cc2)cc1 | 25 (≈ 65 µM) | 65.1 |  | 25 (≈ 65 µM) |  | Activity [9]: inactive
14 | CC(C)Cc1ccc(C(C)C(=O)O)cc1 (stereo unspecified) [IBUPROFEN] |  |  |  |  |  | UI [15]: 2; Activity [16]: 7.79 nmol; inhibition in vivo at 70 mg/kg [17]: 74.1%
15 | Clc1ccc(OCc2nn3c(COc4ccc(-c5ccccc5)cc4)nnc3s2)c(Cl)c1 | 50 (≈ 103 µM) | 50.8 | 50 (≈ 103 µM) | 25 (≈ 51.7 µM) |  | 
16 | Cc1ccc(Nc2nn3c(C(C)c4ccc(CC(C)C)cc4)nnc3s2)c(C)c1 (stereo unspecified) | 50 (≈ 123 µM) |  | 200 (≈ 493 µM) | 200 (≈ 493 µM) | 53 | 
17 | Clc1ccc(-c2nn3c(COc4ccc(-c5ccccc5)cc4)nnc3s2)c(Cl)c1 | 50 (≈ 110 µM) |  |  | 25 (≈ 55.1 µM) |  | 
18 | CC(C)Cc1ccc(C(C)c2nnc3sc(COc4ccc(Cl)cc4Cl)nn23)cc1 (stereo unspecified) | 25 (≈ 54.2 µM) |  | 100 (≈ 217 µM) | 200 (≈ 433 µM) | 38.6 | 
19 | Nc1ccc(-c2nn3c(COc4ccc(-c5ccccc5)cc4)nnc3s2)cc1 | 200 (≈ 501 µM) | 76.5 | 200 (≈ 501 µM) | 50 (≈ 125 µM) |  | UI [11]: 0.417
20 | Clc1ccc(-c2nn3c(COc4ccc(-c5ccccc5)cc4)nnc3s2)cc1 | 25 (≈ 59.7 µM) | 78.8 | 50 (≈ 119 µM) | 100 (≈ 239 µM) |  | UI [11]: 0.833
21 | Nc1ccccc1-c1nn2c(COc3ccc(-c4ccccc4)cc3)nnc2s1 | 50 (≈ 125 µM) | 47.7 | 25 (≈ 62.6 µM) | 25 (≈ 62.6 µM) |  | 
22 | CC(C)Cc1ccc(C(C)c2nnc3sc(-c4ccccc4N)nn23)cc1 (stereo unspecified) | 100 (≈ 265 µM) |  | 12.5 (≈ 33.1 µM) | 200 (≈ 530 µM) | 57.6 | 
23 | CC(C(=O)O)c1ccc(-c2ccccc2)c(F)c1 (stereo unspecified) [FLURBIPROFEN] |  |  |  |  |  | inhibition in vivo at 10 mg/kg [18]: 69.5%; UI [19]: 1.666; Activity [20]: 7.51 nmol; inhibition in vivo at 10 mg/kg [21]: 80.3%
